Converted amounts (≈) assume the structure as drawn. “Also recorded” adds a separate entry of the source. Like-named read-outs stand apart in the source and are kept apart here. *1 amine or outer side, *2 acyl side, *3 side chain or, on linkers, in order; H or OH if unused. Where a SMILES comes first, the peptide text is derived from it. Bridges are numbered along the chain shown (N, C = ends). [ ]: non-standard residue; d: D form. X1 = CC(C)CCCCCCCCC[C@H](CC(=O)[*:1])O[*:2]
Key:
[1] = system: ATCC 25923; experiment: Bacterial growth curves, ATCC 25923; format: cell-based, S. aureus
Outline: (§1)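 Cultures of ATCC 25923 and a clinical MRSA strain were diluted to 1×10^6 CFU/mL in MH broth with surfactin at 0, 1/2×MIC, MIC or 2×MIC, with an MH broth-only negative control. Tubes were shaken at 200 rpm and 35 °C for 24 h. OD600 was read at 0, 4, 8, 12 and 24 h. Runs were done in triplicate.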

[2] = system: fnbB; conditions: S. aureus; cited from earlier work
[3] = system: SA 366; experiment: Microbroth dilution MIC, SA 366; format: cell-based, S. aureus; conditions: SA 366 (MDR), triplicate
Outline: (§2)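 Surfactin was dissolved in sterile distilled water and tested by broth microdilution in MH broth. Strains were a reference strain and MALDI-TOF-identified clinical isolates from diabetic foot ulcers. MIC was the lowest concentration without visible growth. For MBC, 10 µL from clear wells was plated on MH agar for 24 h at 37 °C, and MBC was the lowest concentration giving no colonies. Tests were run in triplicate.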

[4] = system: ATCC 25923 biofilm formation; experiment: Biofilm inhibition assay; format: cell-based, S. aureus
Outline: (§3)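 Overnight cultures were diluted in TSB containing serial surfactin dilutions (1/64×MIC to 2×MIC) to 1×10^6 CFU/mL and grown in triplicate wells for 24 h at 37 °C. Wells were washed three times with PBS and stained with 0.5% crystal violet for 20 min. After air-drying, stain was solubilised in 95% ethanol for 20 min at room temperature and OD570 was read.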

[5] = system: sortaseA; conditions: S. aureus; cited from earlier work
[6] = system: SA 452; experiment: Bacterial growth curves, SA 452; format: cell-based, S. aureus; conditions: for Growth inhibition: 24-h exposure, 0, 1/2×MIC, MIC, 2×MIC
Outline: as §1

[7] = system: S. aureus (ATCC 25923 and MRSA SA 452); experiment: Mutant prevention / resistance selection, both strains; format: cell-based; conditions: S. aureus
Outline: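 Strains were grown 24 h in MH broth, centrifuged at 4000×g for 10 min and resuspended to 1×1010 CFU/mL. […] MPC was the lowest concentration preventing colonies. MPC/MIC ratio defined the mutant selection window.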

[8] = system: SA 452; experiment: Microbroth dilution MIC, SA 452; format: cell-based, S. aureus; conditions: SA 452 (MRSA), triplicate
Outline: as §2

[9] = system: icaA; conditions: cited from earlier work
[10] = system: SA 326; experiment: Microbroth dilution MIC, SA 326; format: cell-based, S. aureus; conditions: SA 326 (MRSA), triplicate
Outline: as §2

[11] = system: SA 452
[12] = system: human red blood cells; experiment: Human red blood cells hemolysis assay; format: cell-based; conditions: 1 h, 37 °C
Outline: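 Whole blood from healthy human volunteers was spun at 1000×g for 5 min, and the RBCs were washed three times in PBS and resuspended in PBS. RBC suspension was mixed 1:1 with serial surfactin dilutions and incubated 1 h at 37 °C, then supernatant A570 was read. Hemolysis % was scaled between 0.1% DMSO (negative) and 0.1% Triton X-100 (positive).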

[13] = system: ATCC 25923
[14] = system: fnbA; conditions: S. aureus; cited from earlier work
[15] = system: icaD; conditions: cited from earlier work
[16] = system: standard and clinical strains of Staphylococcus aureus; experiment: MIC and MBC by microbroth dilution, all selected strains; format: cell-based
Outline: as §2

[17] = system: SA 452 biofilm formation; experiment: Biofilm inhibition assay; format: cell-based, S. aureus
Outline: as §3

[18] = system: ATCC 25923; experiment: Microbroth dilution MIC, ATCC 25923; format: cell-based, S. aureus; conditions: triplicate
Outline: as §2

[19] = system: Gram-negative bacteria; experiment: Efficacy against Gram-negative bacteria; format: cell-based; conditions: data not shown
[20] = system: SA 095; experiment: Microbroth dilution MIC, SA 095; format: cell-based, S. aureus; conditions: SA 095 (non-MDR), triplicate
Outline: as §2

[21] = system: S. aureus biofilm; conditions: ref 28 (Liu et al), cited from earlier work
[22] = system: S. aureus biofilm formation; experiment: Biofilm inhibition assay; format: cell-based
Outline: as §3

[23] = system: penicillinase; experiment: Penicillinase inhibition assay; format: biochemical
Outline: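 Penicillin K (10,000 U/mL) added at 2:1 to mixture, 1 h at 37 °C. Then 0.01 mol/L iodine for 15 min, back-titrated with 0.01 mol/L Na2S2O3 to colourless, starch indicator near endpoint. Thiosulfate consumed is inversely related to enzyme activity.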

[24] = system: ATCC 25923; experiment: Transmission electron microscopy; format: cell-based, S. aureus; conditions: 5×MIC, 1 h, control 0.05% DMSO
[25] = 1.5 mg/mL, ref 39 (Englerová et al)

CC(C)CCCCCCCCC[C@@H]1CC(=O)N[C@@H](CCC(=O)O)C(=O)N[C@@H](CC(C)C)C(=O)N[C@H](CC(C)C)C(=O)N[C@@H](C(C)C)C(=O)N[C@@H](CC(=O)O)C(=O)N[C@H](CC(C)C)C(=O)N[C@@H](CC(C)C)C(=O)O1 [Surfactin, surfactin] (EL[dL]VD[dL]L; linker N-C via X1 (inferred))
Growth inhibition ([1]; 24-h exposure, 0, 1/2×MIC, MIC, 2×MIC, OD600): inhibited the growth of ATCC 25923 and SA 452 in a dose-dependent manner | Growth inhibition at MIC and 2×MIC ([1]; MIC and 2×MIC): almost completely inhibited | Growth reduction at half the MIC ([1]; from 4 h, 1/2×MIC): significantly reduced from 4 h | Expression of fnbB (in words) [2]: inhibit the expression | MIC [3]: 512 µg/mL (≈ 494 µM) | Biofilm inhibition, dose dependence ([4]; 1/64×MIC to 2×MIC): dose-dependent inhibitory effect | Inhibition of biofilm formation ([4]; 2×MIC, crystal violet, 24 h, 37°C): 80% | Concentration from which biofilm inhibition starts ([4]; crystal violet, OD570, 24 h, 37°C, TSB): 1/16 | Expression of sortaseA (in words) [5]: inhibit the expression | Growth inhibition ([6]; OD600): inhibited the growth of ATCC 25923 and SA 452 in a dose-dependent manner | Growth inhibition ([6]; OD600, listed as surfactin): inhibited the growth of both ATCC 25923 and SA 452 in a dose-dependent manner | Growth inhibition at MIC and 2×MIC ([6]; MIC and 2×MIC): almost completely inhibited | Growth reduction at half the MIC ([6]; from 4 h, 1/2×MIC): significantly reduced from 4 h | In vitro resistance development [7]: In vitro resistance was not readily produced | MIC [8]: 512 µg/mL (≈ 494 µM) | Downregulation of icaA expression [9, 25]: 2.82 fold | Expression of icaA (in words) ([9]; 2×MIC, ref 28 (Liu et al)): significantly reduced the expression | MIC [10]: 1024 µg/mL (≈ 988 µM) | FICI ([11]; surfactin with ampicillin): 0.133 | Fold Change ([11]; surfactin with ampicillin): 8 | FICI ([11]; surfactin with ciprofloxacin): 2 | FICI ([11]; surfactin with erythromycin): 2 | FICI ([11]; surfactin with gentamicin): 0.25 | Fold Change ([11]; surfactin with gentamicin): 8 | FICI ([11]; surfactin with oxacillin): 0.156 | Fold Change ([11]; surfactin with oxacillin): 8 | FICI ([11]; surfactin with tetracycline): 0.133 | Fold Change ([11]; surfactin with tetracycline): 8 | Hemolysis at 16×MIC ([12]; 16×MIC, human RBC): > 5% | Hemolysis below 16×MIC ([12]; all concentrations less than 16×MIC, human RBC): no hemolysis was observed | Concentration at which hemolytic activity (hemolysis > 5%) occurred ([12]; human RBC in PBS, A570, Triton X-100 positive control): 16 ×MIC | Cytotoxicity to RBCs (in words) ([12]; human RBC): limited toxicity on human red blood cells; also recorded: extremely low cytotoxicity to RBCs; also recorded: very low cytotoxicity to erythrocytes | FICI ([13]; surfactin with ampicillin): 0.5 | Fold Change ([13]; surfactin with ciprofloxacin): 2 | Fold Change ([13]; surfactin with erythromycin): 8 | FICI ([13]; surfactin with oxacillin): 0.25 | Fold Change ([13]; surfactin with oxacillin): 8 | FICI ([13]; surfactin with tetracycline): 0.188 | Fold Change ([13]; surfactin with tetracycline): 8 | Expression of fnbA (in words) [14]: inhibit the expression | Downregulation of icaD expression [15, 25]: 1.85 fold | Expression of icaD (in words) ([15]; 2×MIC, ref 28 (Liu et al)): significantly reduced the expression | Antibacterial activity (in words) ([16]; S. aureus from DFUs (non-MDR, MDR, MRSA) and ATCC 25923): antibacterial and bactericidal activity against S. aureus strains; also recorded: effectively inhibited the growth of S. aureus | Difference in MICs between strains with different resistance patterns ([16]; non-MDR, MDR, MRSA, ATCC 25923): no significant difference in MICs | MRSA biofilm inhibition at 2×MIC (in words) ([17]; MRSA, 2×MIC): almost completely inhibited | Biofilm inhibition, dose dependence ([17]; SA 452, 1/64×MIC to 2×MIC): dose-dependent inhibitory effect | Inhibition of biofilm formation ([17]; SA 452, 2×MIC, crystal violet, 24 h, 37°C): more than 95% | Concentration from which biofilm inhibition starts ([17]; SA 452, crystal violet, OD570, 24 h, 37°C, TSB): 1/16 | MIC [18]: 512 µg/mL (≈ 494 µM) | Efficacy against Gram-negative bacteria relative to Gram-positive [19]: less than that of Gram-positive bacteria | MIC [20]: 512 µg/mL (≈ 494 µM) | Biofilm removal rate ([21]; 0.2% surfactin, 4 h): 80% | Reduction of biofilm production ([21]; one-quarter MIC, S. aureus): 60% | Biofilm inhibition at 1/16×MIC (in words) ([22]; 1/16×MIC): significantly inhibited | Biofilm inhibition (in words) ([22]; S. aureus): significantly prevented the S. aureus biofilm formation; also recorded: dose-dependent inhibitory effect on S. aureus biofilm formation; also recorded: significantly reducing biofilm production | Volume of Na2S2O3 consumed (penicillinase inhibition) ([23]; […], 10,000 U/mL penicillinase, 18 h, 35 °C, penicillinase-only control 0.5 mL): 2.25 mL | Penicillinase inhibition (in words) ([23]; iodometry): directly inhibited penicillinase activity, but not as much as the clavulanate potassium; also recorded: significantly reduced penicillinase activity | Cell structure by TEM [24]: damaged structure, leading to cell lysis and death; also recorded: irregular and collapsed surfaces, content leakage, and cell death

From PMC10674630 (Diabetes, Metabolic Syndrome and Obesity, 2023)
